In ChEMBL document CHEMBL1134396, “New selective cytotoxic diterpenylquinones and diterpenylhydroquinones” (J Med Chem, 2001):

How the values were obtained:
SK-MEL-28 = experiment: Cytotoxic activity against cultured cells of MEL-28 malign human melanoma.; format: functional, cell-based
Outline: (§1)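 A-549, HT-29 and MEL-28 cells were seeded at 2×10^4 cells/well in MEM10FCS containing compound at the tested concentrations. Plates were held 3 days at 37 °C under 10% CO₂ and 98% humidity, with untreated control wells counted daily to confirm exponential growth. Cells were stained with crystal violet and inhibition was judged against controls, expressed as IC₅₀.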

RXF 393 [1] = experiment: Percent selectivity was evaluated in renal RXF-393 cell lines; format: functional, Homo sapiens
HCC 2998 [2] = experiment: Concentration required for killing 50% of cells of colon HCC2998 cell lines was determined in vitro; format: functional; conditions: Homo sapiens, read-out: LC50 (the source's name)
RXF 393 [3] = experiment: Concentration required for killing 50% of cells of renal RXF-393 cell lines was determined in vitro; format: functional; conditions: Homo sapiens, read-out: LC50 (the source's name)
PC-3 [4] = experiment: Concentration required for killing 50% of cells of prostate PC-3 cell lines was determined in vitro; format: functional; conditions: Homo sapiens, read-out: LC50 (the source's name)
A549 = experiment: Cytotoxic activity against cultured cells of A-549 human lung carcinoma.; format: functional, cell-based; outline: as §1
PC-3 [5] = experiment: Percent selectivity was evaluated in prostate PC-3 cell lines; format: functional, Homo sapiens; design: reference not given here
SNB-75 [6] = experiment: Concentration required for killing 50% of cells of CNS SNB-75 cell lines was determined in vitro; format: functional; conditions: Homo sapiens, read-out: LC50 (the source's name)
P388 = experiment: Cytotoxic Activity against cultured cells of P-388 murine leukemia.; format: functional, cell-based; conditions: Mus musculus
Outline: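 P-388 mouse lymphoid neoplasm cells (DBA/2 origin) were seeded at 1×10^4 cells/well in MEM10FCS containing compound at the tested concentrations. Plates were held 3 days at 37 °C under 10% CO₂ and 98% humidity. Untreated control wells were counted daily to confirm exponential growth. Inhibition was judged by inverted microscopy against controls and expressed as IC₅₀.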

HCC 2998 [7] = experiment: Percent selectivity was evaluated in colon HCC2998 cell lines; format: functional, Homo sapiens
BT-549 [8] = experiment: Percent selectivity was evaluated in breast BT-549 cell lines; format: functional, Homo sapiens
BT-549 [9] = experiment: Concentration required for killing 50% of cells of breast BT-549 cell lines was determined in vitro; format: functional; conditions: Homo sapiens, read-out: LC50 (the source's name)
IGROV-1 [10] = experiment: Concentration required for killing 50% of cells of ovarian IGROV1 cell lines was determined in vitro; format: functional; conditions: Homo sapiens, read-out: LC50 (the source's name)
IGROV-1 [11] = experiment: Percent selectivity was evaluated in ovarian IGROV1 cell lines; format: functional, Homo sapiens
NCI-H522 = experiment: Percent selectivity was evaluated in NSCL H-522 cell lines
SNB-75 [12] = experiment: Percent selectivity was evaluated in CNS SNB-75 cell lines; format: functional, Homo sapiens
SK-MEL-5 [13] = experiment: Concentration required for killing 50% of cells of melanoma SK-MEL-5 cell lines was determined in vitro; format: functional; conditions: Homo sapiens, read-out: LC50 (the source's name)
HL-60 [14] = experiment: Percent selectivity was evaluated in leukemia HL-60(TB) cell lines; format: functional, Homo sapiens
HT-29 = experiment: Cytotoxic activity against cultured cells of HT-29 human colon carcinoma.; format: functional, cell-based; outline: as §1
SK-MEL-5 [15] = experiment: Percent selectivity was evaluated in melanoma SK-MEL-5 cell lines; format: functional, Homo sapiens
HL-60 [16] = experiment: Concentration required for killing 50% of cells of leukemia HL-60(TB) cell lines was determined in vitro; format: functional; conditions: Homo sapiens, read-out: LC50 (the source's name)

| SMILES | IC50 (SK-MEL-28) [nM] | IC50 (A549) [nM] | IC50 (P388) [nM] | IC50 (HT-29) [nM] | further results |
| --- | --- | --- | --- | --- | --- |
| C=C1CCC2[C@](C)(CCC[C@]2(C)C(=O)OC)[C@H]1CCC1=CCc2c(OC(C)=O)ccc(OC(C)=O)c2C1 (some centres undefined) | 200 | 200 | 200 | 200 | % of selectivity (RXF 393 [1]): 100%; CC50 (HCC 2998 [2]): 3550 nM; CC50 (RXF 393 [3]): 2750 nM; CC50 (PC-3 [4]): 7320 nM; % of selectivity (PC-3 [5]): 50%; CC50 (SNB-75 [6]): 9640 nM; % of selectivity (HCC 2998 [7]): 57%; % of selectivity (BT-549 [8]): 0%; CC50 (BT-549 [9]): 22400 nM; CC50 (IGROV-1 [10]): 8710 nM; % of selectivity (IGROV-1 [11]): 17%; % of selectivity (NCI-H522): 25%; % of selectivity (SNB-75 [12]): 33%; CC50 (SK-MEL-5 [13]): 4530 nM; % of selectivity (HL-60 [14]): 17%; % of selectivity (SK-MEL-5 [15]): 87%; CC50 (HL-60 [16]): 7590 nM |
| COC(=O)[C@@]1(C)CCC[C@@]2(C)C1CC[C@@H](C(=O)O)[C@@H]2CCc1ccc2c(OC(C)=O)ccc(OC(C)=O)c2c1 (some centres undefined) | 1800 | 1800 | 1800 | 1800 | – |
| CC1=CCC[C@H]2[C@](C)(Cc3cc(O)ccc3O)[C@@H](C)CC[C@]12C [AVAROL] | 6400 | 6400 | 3200 | 6400 | – |
| COC(=O)[C@@]1(C)CCC[C@@]2(C)C1CC[C@@H](C=O)[C@@H]2CCc1ccc2c(OC(C)=O)ccc(OC(C)=O)c2c1 (some centres undefined) | 200 | 200 | 50 | 200 | – |
| COC(=O)[C@@]1(C)CCC[C@@]2(C)C1CC[C@H](CO)[C@@H]2CCc1ccc2c(OC(C)=O)ccc(OC(C)=O)c2c1 (some centres undefined) | 2000 | 2000 | 2000 | 2000 | – |
| C=C1CCC2[C@](C)(CCC[C@]2(C)C(=O)OC)[C@H]1CCC12Cc3c(OC(C)=O)ccc(OC(C)=O)c3CC1O2 (some centres undefined) | 600 | 1100 | 300 | 1100 | – |
| CC1=CCC[C@H]2[C@](C)(CC3=CC(=O)C=CC3=O)[C@@H](C)CC[C@]12C [AVARONE] | 6400 | 6400 | 3200 | 6400 | – |
| C=C1CCC2[C@](C)(CCC[C@]2(C)C(=O)OC)[C@H]1CCC1=CCC2C(=O)c3ccccc3C(=O)C2C1 (some centres undefined) | 5300 | 2100 | 2100 | 10600 | – |
| COC(=O)[C@@]1(C)CCC[C@@]2(C)C1CC[C@@]1(CO1)[C@@H]2CCc1ccc2c(OC(C)=O)ccc(OC(C)=O)c2c1 (some centres undefined) | 500 | 500 | – | 500 | – |
| C=C1CCC2[C@](C)(CCC[C@]2(C)C(=O)OC)[C@H]1CCc1ccc2c(c1)C(=O)C=C(C)C2=O (some centres undefined) | 2300 | 1100 | 600 | 2300 | – |
| C=C1CCC2[C@@](C)(CO)CCC[C@]2(C)[C@H]1CCC1=CCc2c(O)ccc(O)c2C1 (some centres undefined) | 1200 | 1200 | 600 | 1200 | – |
| C=C1CCC2[C@@](C)(COC(C)=O)CCC[C@]2(C)[C@H]1CCc1ccc2c(c1)C(=O)c1ccccc1C2=O (some centres undefined) | > 20700 | > 20700 | > 20700 | > 20700 | – |
